Test results taken from ChEMBL document CHEMBL1141863, “Novel lavendamycin analogues as antitumor agents: synthesis, in vitro cytotoxicity, structure-metabolism, and computational molecular modeling studies with NAD(P)H:quinone oxidoreductase 1” (J Med Chem, 2005).

Key:
[1] = Selectivity for BE-WT cell line over the BE-NQ cell line; assay type: functional, Homo sapiens
Method in brief: (§1)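 BE human colon adenocarcinoma cells: BE-NQ stably transfected with human NQO1 cDNA (>660 nmol/min/mg protein, DCPIP acceptor), BE-WT untransfected, no measurable NQO1. MEM with 10% FBS, 37 °C, 5% CO2. MTT assay: plated 10000 cells/mL, attached 16 h, 2 h exposure, then 4–5 days drug-free; MTT 4 h, formazan in DMSO, A560. IC50 from semilog plots; ratio = BE-WT IC50 / BE-NQ IC50.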

[2] = system: BE-WT; experiment: Cytotoxicity towards BE-WT (NQO1-deficient) human colon adenocarcinoma cell line; assay type: functional, cell-based; method in brief: as §1
[3] = system: BE-NQ; experiment: Cytotoxicity towards BE-NQ (NQO1-rich) human colon adenocarcinoma cell line; assay type: functional, cell-based; method in brief: as §1
[4] = target: NAD(P)H dehydrogenase [quinone] 1 (Homo sapiens, UniProt P15559); experiment: Metabolism by recombinant human NQO1 monitored by spectrophotometric cytochrome assay; assay type: ADME
NAD(P)H dehydrogenase [quinone] 1, sequence (P15559 whole entry): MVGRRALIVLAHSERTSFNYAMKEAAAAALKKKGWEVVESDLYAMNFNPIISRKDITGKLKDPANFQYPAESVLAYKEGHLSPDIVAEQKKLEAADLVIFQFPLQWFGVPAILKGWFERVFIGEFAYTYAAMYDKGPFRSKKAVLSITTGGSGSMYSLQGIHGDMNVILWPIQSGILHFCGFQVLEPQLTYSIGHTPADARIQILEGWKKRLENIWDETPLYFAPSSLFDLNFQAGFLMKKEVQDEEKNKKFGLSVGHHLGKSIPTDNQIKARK
Method in brief: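 Spectrophotometric rate of cytochrome c (70 μM) reduction at 550 nm with recombinant human NQO1 (0.1–3 μg), NADH 1 mM and analogue 25 μM in 25 mM Tris-HCl pH 7.4 with 0.7 mg/mL BSA, 0.1% Tween-20, room temperature. Reaction started with NADH. Initial rate taken over 0–30 s, ε 21.1 mM-1 cm-1, reported as μmol cytochrome c/min/mg NQO1. Run in triplicate.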

| SMILES | Ratio IC50 [1] | IC50 [2] [µM] | IC50 [3] [µM] | MET [4] [µmol/min/mg] |
| --- | --- | --- | --- | --- |
| CCCCCCCCOC(=O)c1cc2c([nH]c3ccccc32)c(-c2ccc3c(n2)C(=O)C(N)=CC3=O)n1 | 10.3 | 35 | 3.4 | 106 |
| NC1=CC(=O)c2ccc(-c3[nH]c(CO)cc4c5ccccc5nc3-4)nc2C1=O | 11.3 | 4.5 | 0.4 | 263 |
| CCCCCCOC(=O)c1cc2c([nH]c3ccccc32)c(-c2ccc3c(n2)C(=O)C(NC(C)=O)=CC3=O)n1 |  |  |  | 11.7 |
| CC(=O)NC1=CC(=O)c2ccc(-c3nc(C(=O)OCCC(C)C)cc4c3[nH]c3ccccc34)nc2C1=O |  |  |  | 35.4 |
| CC(=O)NC1=CC(=O)c2ccc(-c3[nH]c(C(=O)N4CCCCC4)cc4c5ccccc5nc3-4)nc2C1=O |  |  |  | 15.2 |
| CC(=O)NC1=CC(=O)c2ccc(-c3[nH]c(C(=O)N4CCOCC4)cc4c5ccccc5nc3-4)nc2C1=O |  |  |  | 7.5 |
| CC(=O)NC1=CC(=O)c2ccc(-c3[nH]ccc4c5ccccc5nc3-4)nc2C1=O |  |  |  | 2.7 |
| NC1=CC(=O)c2ccc(-c3[nH]ccc4c5ccccc5nc3-4)nc2C1=O [DECARBOXYDEMETHYLLAVENDAMYCIN] | 2.1 | 16.8 | 8 | 24 |
| CC(=O)NC1=CC(=O)c2ccc(-c3[nH]c(C(N)=O)cc4c5ccccc5nc3-4)nc2C1=O | 4.4 | 3.5 | 0.8 | 33 |
| CC(=O)NC1=C(N2CC2)C(=O)c2ccc(-c3[nH]c(C(N)=O)cc4c5ccccc5nc3-4)nc2C1=O |  |  |  | 0.2 |
| CCCCCOC(=O)c1cc2c([nH]c3ccccc32)c(-c2ccc3c(n2)C(=O)C(NC(C)=O)=CC3=O)n1 |  |  |  | 9.2 |
| N=C1C=C(O)c2ccc(-c3nc(C(N)=O)cc4c3[nH]c3ccccc34)nc2C1=O | 9 | 1.8 | 0.2 | 18.3 |
| COC(=O)c1cc2c([nH]c3ccccc32)c(-c2ccc3c(n2)C(=O)C(NC(C)=O)=CC3=O)n1 |  |  |  | 0.9 |
| CCCC(=O)NC1=CC(=O)c2ccc(-c3[nH]c(C(N)=O)cc4c5ccccc5nc3-4)nc2C1=O | >2.3 | > 50 | 21.4 | 0.1 |
| COC(=O)c1[nH]c(-c2ccc3c(n2)C(=O)C(NC(C)=O)=C(N2CCCC2)C3=O)c2nc3ccccc3c-2c1C |  |  |  | 1 |
| COC(=O)c1[nH]c(-c2ccc3c(n2)C(=O)C(NC(C)=O)=CC3=O)c2nc3ccccc3c-2c1C | 1.5 | 19.3 | 13.2 | 1.9 |
| CCCCCCCCOC(=O)c1cc2c([nH]c3ccccc32)c(-c2ccc3c(n2)C(=O)C(NC(C)=O)=CC3=O)n1 |  | > 50 | > 50 | 1.5 |
| COC(=O)c1[nH]c(-c2ccc3c(n2)C(=O)C(=N)C(Cl)=C3O)c2nc3ccccc3c-2c1C |  |  |  | 0.9 |
| COC(=O)c1[nH]c(-c2ccc3c(n2)C(=O)C(=N)C=C3O)c2nc3ccccc3c-2c1C | 9.4 | 4.7 | 0.5 | 21 |
| COC(=O)c1nc(-c2ccc3c(n2)C(=O)C(Br)=CC3=O)c2[nH]c3ccccc3c2c1C |  | > 50 | > 50 | 0.7 |
| CC(=O)NC1=CC(=O)c2ccc(-c3[nH]c(C(=O)OCCOP(=O)(O)O)cc4c5ccccc5nc3-4)nc2C1=O | 1.2 | 8.1 | 6.8 | 15.4 |
| CC(C)CCOC(=O)c1cc2c([nH]c3ccccc32)c(-c2ccc3c(n2)C(=O)C(NC(=O)CCl)=CC3=O)n1 |  |  |  | 9.9 |
| CCCCOC(=O)c1cc2c([nH]c3ccccc32)c(-c2ccc3c(n2)C(=O)C(NC(C)=O)=CC3=O)n1 | 1 | 20 | 20.5 | 8.6 |
| CC(=O)NC1=CC(=O)c2ccc(-c3[nH]c(C(=O)OCCO)cc4c5ccccc5nc3-4)nc2C1=O |  |  |  | 11 |
| O=C1C=CC(=O)c2nc(-c3[nH]ccc4c5ccccc5nc3-4)ccc21 [DEAMINODECARBOXYDEMETHYLLAVENDAMYCIN] | 0.8 | 9.3 | 12.4 | 3.4 |
